Data on 1 compound can be found in ChEMBL document CHEMBL4715734, “Discovery of the Potent and Selective M1 PAM-Agonist N-[(3R,4S)-3-Hydroxytetrahydro-2H-pyran-4-yl]-5-methyl-4-[4-(1,3-thiazol-4-yl)benzyl]pyridine-2-carboxamide (PF-06767832): Evaluation of Efficacy and Cholinergic Side Effects” (J Med Chem, 2016).

Data set [1] can be described thus: fAUC (0 to 24 hrs) in rat at 10 mg/kg, po administered for 14 days. Format: ADME, organism-based. The settings on record: in vivo, 336 h, time 14 day. In outline:
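2-week repeat oral dosing in rats, 0.5% methylcellulose formulation; N=4/sex/dose; doses 3, 10, 30 (males)/15 (females) mg/kg; unbound exposures reported per dose and sex.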

Data set [2] can be described thus: Unbound plasma concentration in CD-1 mouse at 1 mg/kg, sc measured after 2 hrs by LC-MS/MS analysis. Format: ADME, organism-based. The note with it: in vivo.
In data set [3] the target is Muscarinic acetylcholine receptor M3 (Homo sapiens, UniProt P20309). Kind of data set: Agonist activity at human recombinant muscarinic M3 receptor stably expressed in CHO cells assessed as increase in intracellular calcium level up to 10 uM incubated for 10 mins by Fluo-8AM dye based FLIPR TETRA method. Type of data set: cell-based. Background: Calcium flux is commonly read through the fluorescence of an indicator in the cells.

Data set [4] concerns the target T1, Muscarinic acetylcholine receptor M1 (Rattus norvegicus) (UniProt P08482).
T1 sequence (whole entry): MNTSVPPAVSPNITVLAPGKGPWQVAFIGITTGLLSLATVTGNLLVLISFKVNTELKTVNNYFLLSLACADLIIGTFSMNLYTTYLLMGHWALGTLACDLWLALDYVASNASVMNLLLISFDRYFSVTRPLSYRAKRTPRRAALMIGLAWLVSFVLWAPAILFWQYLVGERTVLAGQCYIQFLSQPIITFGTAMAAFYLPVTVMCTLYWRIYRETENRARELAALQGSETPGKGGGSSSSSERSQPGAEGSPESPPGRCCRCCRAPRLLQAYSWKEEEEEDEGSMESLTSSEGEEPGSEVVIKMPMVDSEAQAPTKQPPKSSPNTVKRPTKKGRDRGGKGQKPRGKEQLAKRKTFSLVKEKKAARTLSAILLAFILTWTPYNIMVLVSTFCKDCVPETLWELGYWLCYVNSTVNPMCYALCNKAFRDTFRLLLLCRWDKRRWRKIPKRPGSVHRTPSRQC
Kind of data set: Positive allosteric modulation of muscarinic M1 receptor in Sprague-Dawley rat hippocampal slice assessed as increase in carbachol-induced CA1 spiked rates by electrophysiological analysis. The note with it: filed as positive allosteric modulator.

The target of data set [5] is T2, Muscarinic acetylcholine receptor M1 (Homo sapiens, UniProt P11229).
T2 sequence (P11229 whole entry): T1 sequence (whole entry) with V5A, S254T, S309P, K320R, G337A, V413I
Nature of the data set: Positive allosteric modulation of muscarinic M1 receptor (unknown origin) assessed as increase in Ach-induced recruitment of beta-arrestin by Path Hunter assay. Format: cell-based, CHO.

Data set [6] can be described thus: Ratio of AUC monkey brain to fAUC in monkey plasma. Format: ADME, cell-free, Macaca mulatta. The note with it: rhesus monkey, in vivo.
Data set [7] can be described thus: Oral bioavailability in dog at 0.5 mg/kg. Format: ADME, organism-based, Canis lupus familiaris. The note with it: in vivo.
Data set [8] is described as follows: Aqueous solubility of compound at pH 6.5. Format: physicochemical. The settings on record: buffer.
The subject of the next data set is MDR1 (P-gp). Kind of data set: Efflux ratio of permeability across basolateral to apical side over apical to basolateral side in dog MDCK-MDR1 cells. Format: ADME, cell-based, Canis lupus familiaris.
Data set [9] is described as follows: Toxicity in rat assessed as histopathological changes at 3 to 30 mg/kg, po administered for 14 days. Format: organism-based. The note with it: in vivo, 336 h, dose 3-30 mg/kg, time 14 day. In outline: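 Two-week repeat-dose toxicity study in rats. Oral dosing in 0.5% methylcellulose at 3, 10, 30 (males)/15 (females) mg/kg, N=4/sex/dose. Food intake, body weight gain and histopathology were assessed.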

Substitutions are numbered along the chain they refer to. Converted amounts (≈) assume the structure as drawn.

Sequence of Muscarinic acetylcholine receptor M3 (P20309 whole entry): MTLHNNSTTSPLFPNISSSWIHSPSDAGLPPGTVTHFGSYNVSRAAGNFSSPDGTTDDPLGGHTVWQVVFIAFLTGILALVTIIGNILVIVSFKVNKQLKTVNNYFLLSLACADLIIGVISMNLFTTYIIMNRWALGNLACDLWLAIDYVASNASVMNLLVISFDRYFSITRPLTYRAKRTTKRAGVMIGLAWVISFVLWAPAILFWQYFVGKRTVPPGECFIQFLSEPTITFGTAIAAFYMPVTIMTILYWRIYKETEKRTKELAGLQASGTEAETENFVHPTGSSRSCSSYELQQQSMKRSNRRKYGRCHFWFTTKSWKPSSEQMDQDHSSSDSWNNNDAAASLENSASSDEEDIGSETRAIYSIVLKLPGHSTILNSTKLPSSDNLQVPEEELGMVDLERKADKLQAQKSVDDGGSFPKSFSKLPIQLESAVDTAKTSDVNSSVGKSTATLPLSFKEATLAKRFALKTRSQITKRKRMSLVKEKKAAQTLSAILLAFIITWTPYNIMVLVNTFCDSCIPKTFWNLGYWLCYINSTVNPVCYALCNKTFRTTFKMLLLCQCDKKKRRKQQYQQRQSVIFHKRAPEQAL

In turn, `Cc1cnc(C(=O)N[C@H]2CCOC[C@@H]2O)cc1Cc1ccc(-c2cscn2)cc1` showed a fAUC in [1] of 5.739 µM·h. In addition, the “Cp(f)” value in [2] was determined as 42.1 nM. The values for the Activity result in data set [3], in [4] and in data set [9] were “Not Active”, “Dose-dependent effect” and “Non-Toxic”, respectively. Moreover, the EC50 in data set [5] was 365 nM. Also, the “Ratio AUC” value in data set [6] is 0.41. Moreover, the bioavailability in data set [7] is 43%. Besides, the concentration in solution in data set [8] (solubility) came to 2.7 µg/mL (≈ 6.59 µM). In addition, the efflux ratio with MDR1 (P-gp) was 1.3.

The term EC50 denotes the concentration at which the effect is half-maximal. A word on the bioavailability: it is dose-corrected exposure relative to a reference, in per cent. In general, solubility refers to the concentration that dissolves in the medium under given conditions. One may read the efflux ratio as the permeability from basolateral to apical divided by that in the opposite direction, in the common usage.
